# Laboratory results from ChEMBL document CHEMBL5058577, “EUbOPEN Chemogenomics Library 2 (Multiplex)” (2022).
# Test system: Fibroblast
# Assay: Multiplex assay against human fibroblast
# Assay type: toxicity, cell-based
# Summary of the method: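 Live cells carried four stains from seeding: Hoechst33342, BioTracker Green Microtubule Cytoskeleton Dye, MitoTracker Red and Annexin V Alexa Fluor 680. They were imaged on a CQ1 microscope at 37°C and 5% CO2 after compound addition. Using CellPathfinder machine-learning gating, cells were split into Hoechst high-intensity objects or normal cells, normal cells into healthy, pyknosed or fragmented nuclei, and pyknosed cells into mitotic or apoptotic; tubulin, mitochondrial-mass and membrane-permeability phenotypes are per cents of healthy-nucleus cells.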
# [1] = 12 h, 1 µM, compound concentration 1 uM, replicate 1
# [2] = 12 h, 1 µM, compound concentration 1 uM, replicate 2
# [3] = 12 h, 10 µM, compound concentration 10 uM, replicate 1
# [4] = 12 h, 10 µM, compound concentration 10 uM, replicate 2
# [5] = 24 h, 1 µM, compound concentration 1 uM, replicate 1
# [6] = 24 h, 1 µM, compound concentration 1 uM, replicate 2
# [7] = 24 h, 10 µM, compound concentration 10 uM, replicate 1
# [8] = 24 h, 10 µM, compound concentration 10 uM, replicate 2
# [9] = 48 h, 1 µM, compound concentration 1 uM, replicate 1
# [10] = 48 h, 1 µM, compound concentration 1 uM, replicate 2
# [11] = 48 h, 10 µM, compound concentration 10 uM, replicate 1
# [12] = 48 h, 10 µM, compound concentration 10 uM, replicate 2
compound,measurement,setting,value
Cc1onc(-c2ccccc2Cl)c1C(=O)N(C)c1ccc(Cl)cc1,Population Apoptotic (%),[1],60%
same,Population Fragmented Nuclei (%),[1],17%
same,Population Healthy Nuclei (%),[1],68%
same,Population Hoechst High Intensity Objects (%),[1],7%
same,Population Membrane Permeable-Phenotype (%),[1],0%
same,Population Mitochondria Different-Phenotype (%),[1],7%
same,Population Mitotic Cells (%),[1],39%
same,Population Normal (%),[1],92%
same,Population Pyknosed Nuclei (%),[1],13%
same,Population Tubulin-Different-Phenotype (%),[1],23%
same,Total Cell Count,[1],178
same,Population Apoptotic (%),[2],35%
same,Population Fragmented Nuclei (%),[2],22%
same,Population Healthy Nuclei (%),[2],50%
same,Population Hoechst High Intensity Objects (%),[2],9%
same,Population Membrane Permeable-Phenotype (%),[2],6%
same,Population Mitochondria Different-Phenotype (%),[2],8%
same,Population Mitotic Cells (%),[2],65%
same,Population Normal (%),[2],90%
same,Population Pyknosed Nuclei (%),[2],27%
same,Population Tubulin-Different-Phenotype (%),[2],63%
same,Total Cell Count,[2],161
same,Population Apoptotic (%),[3],36%
same,Population Fragmented Nuclei (%),[3],16%
same,Population Healthy Nuclei (%),[3],70%
same,Population Hoechst High Intensity Objects (%),[3],2%
same,Population Membrane Permeable-Phenotype (%),[3],2%
same,Population Mitochondria Different-Phenotype (%),[3],6%
same,Population Mitotic Cells (%),[3],63%
same,Population Normal (%),[3],97%
same,Population Pyknosed Nuclei (%),[3],13%
same,Population Tubulin-Different-Phenotype (%),[3],29%
same,Total Cell Count,[3],144
same,Population Apoptotic (%),[4],37%
same,Population Fragmented Nuclei (%),[4],24%
same,Population Healthy Nuclei (%),[4],48%
same,Population Hoechst High Intensity Objects (%),[4],3%
same,Population Membrane Permeable-Phenotype (%),[4],5%
same,Population Mitochondria Different-Phenotype (%),[4],11%
same,Population Mitotic Cells (%),[4],62%
same,Population Normal (%),[4],96%
same,Population Pyknosed Nuclei (%),[4],27%
same,Population Tubulin-Different-Phenotype (%),[4],64%
same,Total Cell Count,[4],151
same,Population Apoptotic (%),[5],44%
same,Population Fragmented Nuclei (%),[5],18%
same,Population Healthy Nuclei (%),[5],65%
same,Population Hoechst High Intensity Objects (%),[5],7%
same,Population Membrane Permeable-Phenotype (%),[5],0%
same,Population Mitochondria Different-Phenotype (%),[5],1%
same,Population Mitotic Cells (%),[5],55%
same,Population Normal (%),[5],92%
same,Population Pyknosed Nuclei (%),[5],16%
same,Population Tubulin-Different-Phenotype (%),[5],16%
same,Total Cell Count,[5],178
same,Population Apoptotic (%),[6],39%
same,Population Fragmented Nuclei (%),[6],22%
same,Population Healthy Nuclei (%),[6],54%
same,Population Hoechst High Intensity Objects (%),[6],12%
same,Population Membrane Permeable-Phenotype (%),[6],8%
same,Population Mitochondria Different-Phenotype (%),[6],4%
same,Population Mitotic Cells (%),[6],60%
same,Population Normal (%),[6],87%
same,Population Pyknosed Nuclei (%),[6],23%
same,Population Tubulin-Different-Phenotype (%),[6],56%
same,Total Cell Count,[6],182
same,Population Apoptotic (%),[7],20%
same,Population Fragmented Nuclei (%),[7],16%
same,Population Healthy Nuclei (%),[7],76%
same,Population Hoechst High Intensity Objects (%),[7],2%
same,Population Membrane Permeable-Phenotype (%),[7],1%
same,Population Mitochondria Different-Phenotype (%),[7],4%
same,Population Mitotic Cells (%),[7],80%
same,Population Normal (%),[7],97%
same,Population Pyknosed Nuclei (%),[7],7%
same,Population Tubulin-Different-Phenotype (%),[7],32%
same,Total Cell Count,[7],134
same,Population Apoptotic (%),[8],54%
same,Population Fragmented Nuclei (%),[8],21%
same,Population Healthy Nuclei (%),[8],55%
same,Population Hoechst High Intensity Objects (%),[8],4%
same,Population Membrane Permeable-Phenotype (%),[8],6%
same,Population Mitochondria Different-Phenotype (%),[8],6%
same,Population Mitotic Cells (%),[8],45%
same,Population Normal (%),[8],95%
same,Population Pyknosed Nuclei (%),[8],23%
same,Population Tubulin-Different-Phenotype (%),[8],59%
same,Total Cell Count,[8],149
same,Population Apoptotic (%),[9],76%
same,Population Fragmented Nuclei (%),[9],26%
same,Population Healthy Nuclei (%),[9],62%
same,Population Hoechst High Intensity Objects (%),[9],9%
same,Population Membrane Permeable-Phenotype (%),[9],0%
same,Population Mitochondria Different-Phenotype (%),[9],1%
same,Population Mitotic Cells (%),[9],23%
same,Population Normal (%),[9],90%
same,Population Pyknosed Nuclei (%),[9],10%
same,Population Tubulin-Different-Phenotype (%),[9],22%
same,Total Cell Count,[9],185
same,Population Apoptotic (%),[10],48%
same,Population Fragmented Nuclei (%),[10],28%
same,Population Healthy Nuclei (%),[10],54%
same,Population Hoechst High Intensity Objects (%),[10],11%
same,Population Membrane Permeable-Phenotype (%),[10],10%
same,Population Mitochondria Different-Phenotype (%),[10],6%
same,Population Mitotic Cells (%),[10],51%
same,Population Normal (%),[10],88%
same,Population Pyknosed Nuclei (%),[10],17%
same,Population Tubulin-Different-Phenotype (%),[10],51%
same,Total Cell Count,[10],188
same,Population Apoptotic (%),[11],44%
same,Population Fragmented Nuclei (%),[11],25%
same,Population Healthy Nuclei (%),[11],68%
same,Population Hoechst High Intensity Objects (%),[11],4%
same,Population Membrane Permeable-Phenotype (%),[11],0%
same,Population Mitochondria Different-Phenotype (%),[11],3%
same,Population Mitotic Cells (%),[11],55%
same,Population Normal (%),[11],95%
same,Population Pyknosed Nuclei (%),[11],6%
same,Population Tubulin-Different-Phenotype (%),[11],34%
same,Total Cell Count,[11],141
same,Population Apoptotic (%),[12],65%
same,Population Fragmented Nuclei (%),[12],31%
same,Population Healthy Nuclei (%),[12],55%
same,Population Hoechst High Intensity Objects (%),[12],1%
same,Population Membrane Permeable-Phenotype (%),[12],8%
same,Population Mitochondria Different-Phenotype (%),[12],6%
same,Population Mitotic Cells (%),[12],35%
same,Population Normal (%),[12],98%
same,Population Pyknosed Nuclei (%),[12],12%
same,Population Tubulin-Different-Phenotype (%),[12],53%
same,Total Cell Count,[12],166
